Laboratory results as given in ChEMBL document CHEMBL3232734, “Nitric oxide (NO) releasing poly ADP-ribose polymerase 1 (PARP-1) inhibitors targeted to glutathione S-transferase P1-overexpressing cancer cells” (J Med Chem, 2014).
Active and inactive are the calls of the source. The rule behind the calls is not given here.

Assays:
A549 [1] = experiment: Anticancer activity against human A549 cells assessed as reduction in number of colonies at 1 uM in presence of 3 nM proteasome inhibitor bortezomib by colony forming assay; type: functional, cell-based
Summary of the method: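 A549 colony forming assay after combined treatment with the proteasome inhibitor bortezomib.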

A549 [2] = experiment: Drug metabolism in human A549 cells assessed as nitric oxide release at 10 uM by LC/MS/MS analysis in presence of GSH/GSTP1; type: ADME, cell-based; conditions: a549, 10 µM
Summary of the method: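 A549 cells were plated in 75 cm2 flasks and grown overnight at 37 °C, then treated with 10 μM compound for varying times up to 1 h. Cells were lysed in 10 mM HCl/acetonitrile, 5-sulfosalicylic acid was added, and the precipitate was spun off at 12000g for 15 min. Supernatant was filtered and metabolites were identified by positive-ion LC/MS/MS (Q-TOF, C18, water/acetonitrile/0.1% formic acid gradient).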

A549 [3] = experiment: Induction of apoptosis in human A549 cells assessed as cleaved PARP level after 8 hrs by immunoblot analysis; type: functional, cell-based
Summary of the method: (§1)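 A549 cells treated with compound, lysed and immunoblotted for cleaved caspase 8, caspases 3 and 7, and PARP (full-length and cleaved). Caspase 8 was read within 6 h at 1 μM. Representative of at least three independent experiments.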

Tumour [4] = experiment: Drug metabolism in tumor of NCr nu/nu athymic mouse xenografted with human A549 cells assessed as metabolite formation at 92 umol/kg, iv administered two times a week for 4 weeks; type: ADME, organism-based, Neoplasm; conditions: in vivo, 672 h
Summary of the method: (§2)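 A549 cells (RPMI 1640 + 10% FBS, ≤4 passages) harvested at 70–80% confluence, 5 × 10^6 cells in PBS implanted s.c.; at ~3 mm × 3 mm tumors, mice randomized into groups of 12. Tail-vein injection at 92 μmol/kg in 20 μL DMSO, twice weekly for 4 weeks; saline or DMSO controls. Tumors caliper-measured twice weekly, volume = π/2 × L × W². Tumors resected at end, frozen, extracted for metabolite analysis by LC/MS.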

[5] = molecular target: T1, MAP kinase p38 (Homo sapiens) (UniProt O15264+Q15759+Q16539+P53778); experiment: Induction of p38 phosphorylation in human A549 cells after 8 hrs by immunoblot analysis; type: cell-based
Summary of the method: (§3)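 A549 cells treated with compound and p38 phosphorylation followed by immunoblot from 15 min to 8 h after the start of treatment. At least three independent experiments.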

Tumour [6] = experiment: Drug uptake in tumor of NCr nu/nu athymic mouse xenografted with human A549 cells at 92 umol/kg, iv administered two times a week for 4 weeks; type: ADME, organism-based, Neoplasm; conditions: in vivo, 672 h; summary of the method: as §2
[7] = molecular target: T2, Glutathione S-transferase A1 (Homo sapiens, UniProt P08263); experiment: Ratio of prodrug activation in presence of GSH and recombinant GSTA1 (unknown origin) to prodrug activation in presence of GSH by UV-Visible spectrophotometry
T2 sequence (P08263 whole entry): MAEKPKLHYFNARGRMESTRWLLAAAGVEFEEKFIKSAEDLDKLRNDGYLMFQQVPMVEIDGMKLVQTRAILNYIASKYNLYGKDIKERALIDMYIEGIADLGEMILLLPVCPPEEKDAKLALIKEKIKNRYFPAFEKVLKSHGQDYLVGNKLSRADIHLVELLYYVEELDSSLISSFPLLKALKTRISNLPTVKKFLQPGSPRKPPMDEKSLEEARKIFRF
Summary of the method: (§4)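 UV–vis kinetics at 37 °C in 0.1 M phosphate buffer, pH 7.4, with 50 μM DTPA and 4 mM GSH, with or without 40 nM recombinant GSTP1 or GSTA1. Substrate (typically 10 μM) added after thermal equilibration. Absorbance followed at 302 nm; first-order rate from an exponential fit. Ratios are k with enzyme over k with GSH alone.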

[8] = molecular target: T1, MAP kinase p38 (Homo sapiens); experiment: Induction of p38 phosphorylation in human A549 cells within 15 mins after drug treatment by immunoblot analysis; type: cell-based; summary of the method: as §3
A549 [9] = experiment: Induction of endoplasmic reticulum stress in human A549 cells assessed as upregulation of BiP protein expression by immunoblot analysis; type: functional, cell-based
A549 [10] = experiment: Induction of apoptosis in human A549 cells assessed as cleaved caspase 7 level by immunoblot analysis; type: functional, cell-based; summary of the method: as §1
[11] = molecular target: Eukaryotic translation initiation factor 2 subunit 1 (Homo sapiens) (UniProt P05198); experiment: Induction of eIF2-alpha phosphorylation in human A549 cells by immunoblot analysis; type: cell-based
A549 [12] = experiment: Induction of endoplasmic reticulum stress in human A549 cells assessed as upregulation of ATF4 protein expression by immunoblot analysis; type: functional, cell-based
A549 [13] = experiment: Induction of apoptosis in human A549 cells assessed as cleaved caspase 8 level at 1 uM within 6 hrs after drug treatment by immunoblot analysis; type: functional, cell-based; summary of the method: as §1
A549 [14] = experiment: Induction of endoplasmic reticulum stress in human A549 cells assessed as upregulation of CHOP protein expression by immunoblot analysis; type: functional, cell-based
A549 [15] = experiment: Anticancer activity against human A549 cells xenografted in NCr nu/nu athymic mouse assessed as reduction of tumor growth at 92 umol/kg, iv administered two times a week for 4 weeks; type: functional, organism-based; summary of the method: as §2
[16] = molecular target: Glutathione S-transferase P (Homo sapiens, UniProt P09211); experiment: Ratio of prodrug activation in presence of GSH and recombinant GSTP1 (unknown origin) to prodrug activation in presence of GSH by UV-Visible spectrophotometry; summary of the method: as §4
A549 [17] = experiment: Induction of endoplasmic reticulum stress in human A549 cells assessed as protein glutathionylation after 8 hrs by immunoblot analysis; type: functional, cell-based
U-937 = experiment: Drug metabolism in human U937 cells assessed as nitric oxide release at 5 uM by LC/MS/MS analysis in presence of GSH/GSTP1; conditions: u-937, 5 µM
A549 [18] = experiment: Induction of apoptosis in human A549 cells assessed as cleaved caspase 3 level by immunoblot analysis; type: functional, cell-based; summary of the method: as §1
A549 [19] = experiment: Induction of apoptosis in human A549 cells assessed as cleaved PARP level by immunoblot analysis; type: functional, cell-based; summary of the method: as §1
Mus musculus = experiment: Systemic toxicity in NCr nu/nu athymic mouse xenografted with human A549 cells assessed as body weight at 92 umol/kg, iv administered two times a week for 4 weeks (reference value: 25.0 +/-0.78 gms); type: organism-based; conditions: in vivo, 672 h
A549 [20] = experiment: Induction of endoplasmic reticulum stress in human A549 cells assessed as protein glutathionylation measured within 1 hr post-drug treatment by immunoblot analysis; type: functional, cell-based
[21] = molecular target: Poly [ADP-ribose] polymerase 1 (Homo sapiens, UniProt P09874); experiment: Inhibition of PARP-1 (unknown origin) assessed as incorporation of biotinylated poly ADP-ribose onto histone proteins at 0.1 to 1000 nM by colorimetric analysis in presence of GSH and GSTP1
Summary of the method: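 PARP activity measured with a colorimetric histone biotinylated poly(ADP-ribose) incorporation kit. GSH (4 mM) with or without 40 nM GSTP1 in PBS pH 7.4 was preincubated 10 min at 37 °C. Reaction started by adding prodrug (10 μM substrate) and ran a further 10 min; absorbance read at 450 nm. Inhibitors tested over 0.01 nM–1 μM.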

[22] = Prodrug activation assessed as GSH reactivity in aqueous phosphate buffer at pH 7.4 by UV-Visible spectrophotometer analysis; type: physicochemical
Summary of the method: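 UV–vis kinetics at 37 °C in 0.1 M phosphate buffer, pH 7.4, with 50 μM DTPA and 4 mM GSH, with or without 40 nM recombinant GSTP1 or GSTA1. Substrate (typically 10 μM) added after thermal equilibration. Ratios are k with enzyme over k with GSH alone.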

Sequence of Glutathione S-transferase P (P09211 whole entry): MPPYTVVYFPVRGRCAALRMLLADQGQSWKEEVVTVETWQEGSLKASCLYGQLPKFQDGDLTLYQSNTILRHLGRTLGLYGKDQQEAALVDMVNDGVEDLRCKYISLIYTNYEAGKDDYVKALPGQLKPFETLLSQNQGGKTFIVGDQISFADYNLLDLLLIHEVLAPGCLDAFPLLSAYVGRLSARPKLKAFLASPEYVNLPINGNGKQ
Sequence of Poly [ADP-ribose] polymerase 1 (P09874 whole entry): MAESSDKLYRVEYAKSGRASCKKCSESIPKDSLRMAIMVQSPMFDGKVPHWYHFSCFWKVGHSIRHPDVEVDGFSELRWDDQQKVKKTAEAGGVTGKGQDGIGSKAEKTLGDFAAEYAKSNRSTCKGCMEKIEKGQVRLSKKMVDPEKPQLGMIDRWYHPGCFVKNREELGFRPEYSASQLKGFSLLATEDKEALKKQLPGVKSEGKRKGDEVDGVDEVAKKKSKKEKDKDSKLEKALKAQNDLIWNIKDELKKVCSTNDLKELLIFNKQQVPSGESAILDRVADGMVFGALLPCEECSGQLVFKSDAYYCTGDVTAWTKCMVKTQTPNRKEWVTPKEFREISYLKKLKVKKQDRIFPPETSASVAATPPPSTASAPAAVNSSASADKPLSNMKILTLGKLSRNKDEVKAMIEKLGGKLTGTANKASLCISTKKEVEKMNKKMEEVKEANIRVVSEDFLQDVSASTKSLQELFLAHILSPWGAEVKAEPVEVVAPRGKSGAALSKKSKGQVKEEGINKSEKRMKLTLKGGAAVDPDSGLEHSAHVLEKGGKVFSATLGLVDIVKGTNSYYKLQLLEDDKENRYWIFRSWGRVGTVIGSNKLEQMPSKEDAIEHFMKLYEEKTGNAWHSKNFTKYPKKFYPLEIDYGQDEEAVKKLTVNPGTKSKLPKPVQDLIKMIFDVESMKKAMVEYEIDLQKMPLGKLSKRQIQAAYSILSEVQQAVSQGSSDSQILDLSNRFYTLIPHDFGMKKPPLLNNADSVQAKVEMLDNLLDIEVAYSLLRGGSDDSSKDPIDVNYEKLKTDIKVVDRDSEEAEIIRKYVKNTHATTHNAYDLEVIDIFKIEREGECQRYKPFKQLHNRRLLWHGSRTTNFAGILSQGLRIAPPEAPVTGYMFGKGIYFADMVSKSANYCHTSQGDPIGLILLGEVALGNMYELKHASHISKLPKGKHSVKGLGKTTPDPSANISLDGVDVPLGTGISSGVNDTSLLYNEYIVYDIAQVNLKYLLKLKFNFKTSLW
Sequence of Eukaryotic translation initiation factor 2 subunit 1 (Homo sapiens) (P05198 whole entry): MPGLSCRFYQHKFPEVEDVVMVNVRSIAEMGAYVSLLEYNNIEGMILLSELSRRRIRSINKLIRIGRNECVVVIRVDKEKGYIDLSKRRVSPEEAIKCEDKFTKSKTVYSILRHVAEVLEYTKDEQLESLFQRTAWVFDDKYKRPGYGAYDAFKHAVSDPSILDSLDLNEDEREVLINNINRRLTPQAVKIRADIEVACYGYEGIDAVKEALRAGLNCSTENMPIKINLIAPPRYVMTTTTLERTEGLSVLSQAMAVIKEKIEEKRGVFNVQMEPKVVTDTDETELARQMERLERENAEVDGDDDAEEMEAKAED

Drug metabolism (A549 [2]): metabolite_detected | Drug metabolism (Tumour [4]): metabolite_detected | Activity [5]: Active | Drug uptake (Tumour [6]): Active | Ratio [7]: 9.2 | Activity [8]: Active | Activity [11]: Active | Ratio [16]: 13.3 | Drug metabolism (U-937): metabolite_detected | inhibition [21]: Active | t1/2 [22]: 16 min
Structure (SMILES): CN(C)/[N+]([O-])=N\Oc1cc(O/N=[N+](\[O-])N2CCN(C(=O)c3cc(Cc4n[nH]c(=O)c5ccccc45)ccc3F)CC2)c([N+](=O)[O-])cc1[N+](=O)[O-]
inhibition (A549 [1]): Active | Activity (A549 [3]): Active | Activity (A549 [9]): Active | Activity (A549 [10]): Active | Activity (A549 [12]): Active | Activity (A549 [13]): Active | Activity (A549 [14]): Active | growth inhibition (GI) (A549 [15]): Active | Activity (A549 [17]): inactive | Activity (A549 [18]): Active | Activity (A549 [19]): Active | Activity (Mus musculus): 25.3 g | Activity (A549 [20]): Active
